# High-throughput results deposited in PubChem BioAssay by several laboratories.
# Fh CTSL1 inh = blocks F. hepatica cathepsin L1 in PFM18AAP counter-screen; inhibition, % at 5.96 µM; recombinant F. hepatica cathepsin L1, Z-Leu-Arg-MCA fluorescence; 0.49% of 300,000 active;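 active = inhibition above the mean of all tested compounds plus 3 SD, set per screening campaign, cut at about 17% in these data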;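 also: 0% = plate median of test compound wells and 100% = 1 µM Z-Phe-Ala-diazomethylketone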
# NSD2 HMT inh = blocks human histone methyltransferase NSD2 | O96028 | NSD2 peptide methylation, AlphaScreen, 120 min | inhibition, % at 12.5 µM | 0.54% of 310,000 active | AID 743445; in the data active = inhibition above about 50%
# UBC9 SUMO inh = SUMOylation inhibition | AID 2006 | P63279 | 0.36% of 290,000 active | inhibition, % at 35 µM | HTRF SUMOylation assay, SAE1/SAE2 + UBC9, in vitro; in the data active = inhibition above about 50%, passing the limit was not always enough
# Target sequence (P63279 whole entry, looked up): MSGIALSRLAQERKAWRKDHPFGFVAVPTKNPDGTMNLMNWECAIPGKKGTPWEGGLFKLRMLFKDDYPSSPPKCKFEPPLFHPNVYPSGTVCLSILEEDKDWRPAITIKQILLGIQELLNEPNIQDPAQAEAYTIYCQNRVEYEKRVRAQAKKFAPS
# TDP2 absorb = TDP2 (human) inhibition, absorbance primary screen | inhibition, % at 12.8 µM | O95551 | 0.34% of 370,000 active | AID 720702 | recombinant TDP2, T5PNP hydrolysis, p-nitrophenol absorbance 415 nm;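 active = inhibition above the mean of all tested compounds plus 3 SD, set per campaign, cut at about 25% in these data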;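 also: 0% = DMSO with enzyme and 100% = buffer with substrate but no TDP2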
# Target sequence (O95551 whole entry, looked up): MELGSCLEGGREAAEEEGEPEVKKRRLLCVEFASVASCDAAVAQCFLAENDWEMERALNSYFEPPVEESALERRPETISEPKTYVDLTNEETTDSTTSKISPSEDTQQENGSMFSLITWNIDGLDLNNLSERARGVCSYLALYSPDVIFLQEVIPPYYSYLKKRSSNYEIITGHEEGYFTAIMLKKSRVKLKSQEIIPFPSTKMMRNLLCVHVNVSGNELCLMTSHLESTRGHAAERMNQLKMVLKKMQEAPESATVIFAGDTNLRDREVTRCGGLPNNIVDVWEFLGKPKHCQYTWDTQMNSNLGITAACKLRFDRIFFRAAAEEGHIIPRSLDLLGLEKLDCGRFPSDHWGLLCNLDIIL
#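 System – recombinant human TDP2 · Amount – 120 nM TDP2 per well · Buffer or medium – Mg2+-containing Tris-HCl buffer, pH 7.5 · Reagent – T5PNP substrate, 5 mM · Dosing – 12.8 µM single point, 1% DMSO · Incubation – 2 h at 37 °C · Measured by – epi absorbance · Read-out basis – percent inhibition · Benchmarks – high control without enzyme, low control DMSO plus TDP2 · Repeats – singlicate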
# TDP2 inh conf = human TDP2 inhibition, confirmation; shares compounds with TDP2 absorb; recombinant human TDP2, absorbance read-out; inhibition, % at 12.8 µM; 22% of 1,100 active; AID 743263; in the data active = inhibition above about 25%;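 also: 0% = vehicle with enzyme and 100% = no enzyme buffer only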
# Starred values were filed as active, the others as inactive; nt = no result given. Rows were chosen to be rich in hits. Some 1.2% of all compounds tested hit in one or more screens of this group.
SMILES,Fh CTSL1 inh,NSD2 HMT inh,UBC9 SUMO inh,TDP2 absorb,TDP2 inh conf
Cn1c(=S)[nH]c2sc3c(c2c1=O)CCC(C(C)(C)C)C3 (configuration not stated),1,8,3,27*,-3
COc1cc(/C=C2/C(=O)N(c3ccc([N+](=O)[O-])cc3)N=C2N2CCOCC2)ccc1O,3,nt,100,67*,32*
CC(C)[C@H](NC(=O)C1CC1)C(=O)N1CCC[C@H]1C(=O)NCc1ccccc1,nt,nt,nt,5,nt
CCOc1cc(CNc2ccc(O)cc2)cc(Br)c1OCc1ccccc1F,-2,nt,46,nt,nt
COc1cccc(N2CC(NS(=O)(=O)c3cccnc3)CC2=O)c1 (configuration not stated),6,0,nt,29*,-5
Cn1c(N)c(C(=O)COc2ccc(Cl)cc2Cl)c(=O)n(C)c1=O,7,0,9,9,nt
Cc1ccc2nc(-c3ccc4c(c3)NC(=O)CO4)cn2c1,0,-13,14,25*,3
COc1ccc(S[C@]2(C(=O)N(C)C)CC(=O)N(C(=O)c3ccccc3)[C@@H]2c2ccc(OC)cc2)cc1,nt,nt,nt,-9,nt
CCOC(=O)Nc1ccc2c(COC(=O)C(NS(=O)(=O)c3ccc(Cl)cc3)C(C)O)cc(=O)oc2c1 (configuration not stated),nt,2,nt,1,nt
O=C(Nc1c(-c2ccc3c(c2)OCO3)[nH][nH]c1=O)c1cccc(C(F)(F)F)c1,nt,nt,nt,55*,9
CC1=NN(c2ccc(C)c(C)c2)C(=O)/C1=C/c1ccc2c(c1)n(C)c(=O)n2C,0,20,85*,53*,31*
COc1ccccc1C(=O)Nc1nc(C)cc(C)n1,5,-3,nt,25*,1
Cc1ccc2c(c1)-c1c(cnn1CC(=O)NCCc1ccccc1F)CO2,nt,-2,nt,-1,nt
CN1CCN(CCOCCOc2ccc(Br)cc2Cl)CC1,-2,3,21,29*,8
CC(=O)N1CCn2c3c(c4cc(C)ccc42)CCCC31 (configuration not stated),3,8,12,-17,nt
O=C(O)/C=C/c1ccc([N+](=O)[O-])o1,3,41,7,6,nt
CCOc1ccc2c(c1)C(C)=CC(C)(C)N2,nt,nt,nt,26*,-2
C=CCNC(=S)N/N=C/c1cn(C)c2ccccc12,5,-1,-29,17,nt
COC(=O)CCC(=O)OC1(C)C(=O)C=C2C=C(C3CC3)N(C3CC3)C=C2C1=O (configuration not stated),2,nt,17,38*,10
Cc1ccc(C(=O)NCC(=O)OCN2C(=O)c3ccccc3C2=O)cc1C,nt,-3,nt,-13,nt
COC(=O)c1c(NC(=O)CCS(=O)(=O)c2ccccc2)sc2c1CCN(C)C2,-9,-1,10,-4,nt
O=C(CNC1CCCCCC1)Nc1ccc(N2CCCC2)cc1,-2,nt,-8,nt,nt
O=C(c1ccc(Cl)cc1)c1ccc(CN2C(=O)c3ccccc3C2=O)o1,1,2,1,-9,nt
Cc1nc(NC(=O)COc2ccccc2)sc1C(=O)Nc1cccc(Cl)c1,-1,-2,-24,27*,-17
CCOc1cccc(-c2cc(=O)[nH][nH]2)c1,3,6,18,45*,10
SMILES,Fh CTSL1 inh,NSD2 HMT inh,UBC9 SUMO inh,TDP2 absorb,TDP2 inh conf
O=C1C2=C(c3ccccc31)[N+](=O)[C@@H]1CCCC[C@@H]1N2[O-],-2,27,32,17,nt
Cc1ccc(CN2CCSCC2)cc1,-5,-3,1,26*,8
CCCN1C(=O)c2n[nH]c(C)c2C1c1ccc(Br)cc1 (configuration not stated),nt,-3,nt,4,nt
CCN(CC)C(=O)[C@H]1C[C@H](CC(=O)NCCCn2ccnc2)C(=O)N2CCc3c([nH]c4cc(CCC(=O)N(C)C)ccc34)[C@]12C,nt,nt,nt,8,nt
O=C(O)Cc1ccc(N2N=C(c3ccccc3)CC2=O)cc1,nt,-1,nt,71*,5
O=C(c1ccc(CS(=O)c2ccccc2Cl)o1)N1CCN(c2ccccn2)CC1 (configuration not stated),0,nt,2,-11,nt
CN(C)CCNc1ccc2ncn3c4ccc(O)cc4c(=O)c1c23,nt,21,nt,31*,10
CCOc1cc(NC(=O)c2ccccn2)c(OCC)cc1NC(=O)c1ccccc1,-2,0,5,7,nt
O=C(NCCc1ccccc1Cl)[C@@H]1CCCN1C(=O)[C@@H](NC(=O)N1CCOCC1)C1CCCCC1,nt,nt,nt,-2,nt
COC(=O)c1cccc(-n2nnnc2SCC(=O)Nc2nc3c(s2)CCCC3)c1,-4,3,-12,48*,-2
COC(=O)[C@H]1C[C@@]2(C)c3ccccc3N(C(=O)OC(C)(C)C)[C@H]2N1C(=O)OC(C)(C)C,nt,nt,nt,-6,nt
CCc1ccc([C@@H]2C[C@H]3[C@@H](CN2S(=O)(=O)c2ccc(C)cc2)C(=O)C[C@@H](c2ccccc2)N3S(=O)(=O)c2ccc(C)cc2)cc1,nt,nt,nt,4,nt
COc1ccccc1C(CNC(=O)CCNC(=O)c1ccccc1Cl)N1CCCC1 (configuration not stated),4,1,nt,3,nt
O=C1NC(=S)S/C1=C\C=C\c1ccc([N+](=O)[O-])o1,nt,nt,86*,30*,1
C[n+]1c(-c2ccccc2)cc2c(=Cc3ccc([N+](=O)[O-])cc3)c3ccccc3n21,nt,-1,nt,37*,46*
Cc1ccc(/C=C/C(=O)NC2CCCCCCC2)o1,74*,1,6,8,nt
CC(C)C1NC2(C(=O)c3ccccc3C2=O)C2C(=O)N(c3ccc(F)cc3)C(=O)C12 (configuration not stated),-2,-5,-8,40*,2
C=CCN=C1NC(c2ccccc2C(F)(F)F)C(C(=O)OC)=C(C)N1Cc1ccc(C(F)(F)F)cc1 (configuration not stated),nt,-1,nt,-9,nt
CCOC(=O)c1c(C)[nH]c(C(=O)CN2CC(C)OC(C)C2)c1C (configuration not stated),6,1,0,29*,1
COc1ccc(CNC(=O)CC2C[C@H](C(=O)N3CCOCC3)[C@@]3(CCC4CCCC4)c4[nH]c5ccccc5c4CCN3C2=O)cc1OC (some centres not stated),nt,nt,nt,-14,nt
CCCCCNC(=O)C(c1ccnc2ccccc12)n1c(=O)c(-c2cc3ccccc3[nH]2)nc2ccccc21 (configuration not stated),nt,nt,nt,-5,nt
CC(c1nc2scc(-c3ccccc3)c2c(=O)[nH]1)N1CCN(CC(=O)NC2CC2)CC1 (configuration not stated),nt,0,nt,32*,1
CCC(=NCc1ccccc1)C1=C(O)C(C(=O)OC)C(C)(C)CC1=O (configuration not stated),0,-1,26,-5,nt
Cc1cc(-c2ccc(C(C)C)c(S(=O)(=O)N3CC(=O)Nc4ccccc43)c2)on1,-1,18,8,-3,nt
CC1=NN(c2ccccc2)C(=O)/C1=C\c1ccc(Br)s1,-4,2,80,52*,28*
CC(=O)Nc1cccc(C(=O)OCC(=O)NC(=O)Cc2ccccc2)c1,-3,-2,nt,-2,nt
O=C(CSc1nnc(Nc2ccccc2)s1)Nc1ccc(S(=O)(=O)N2CCOCC2)cc1,0,-1,1,1,nt
CC1=NN(c2ccccc2)C(=O)/C1=C/c1cccs1,-3,14,86,71*,22
CN1CCN(CC(=O)Nc2ccc(S(=O)(=O)N(C)C)cc2)CC1,-3,0,7,33*,10
CCC(=Nc1ccc(N)cc1)C1=C(O)C(C(=O)OC)C(C)(C)CC1=O (configuration not stated),6,0,36,55*,17
